Assay [1] relates to Rattus norvegicus. In words: Antiinflammatory activity in Sprague-Dawley rat assessed as inhibition of carrageenan-induced foot paw oedema at 200 mg/kg, ip after 1 hr by plethysmometer analysis relative to control. The class given is functional. The conditions noted are these: for inhibition in vivo at 200 mg/kg: route intraperitoneal. An outline of the steps:
(§1)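 Male Sprague–Dawley rats (250 g), fasted at least 16 h with water available. Compounds were given i.p. as a 1 mL suspension in 0.5% methyl cellulose; controls received vehicle. Paw volume was read by water-displacement plethysmometer before treatment and 1 and 2 h after. Activity (%) = (1 − D/C) × 100, where D and C are paw-volume changes in treated and control rats; mean ± SEM, n = 4–6.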
On the technique in general: In the carrageenan paw model, swelling and tenderness develop within hours.

Assay [2] relates to Rattus norvegicus. In words: Antiinflammatory activity in Sprague-Dawley rat assessed as inhibition of carrageenan-induced foot paw oedema at 100 mg/kg, ip after 1 hr by plethysmometer analysis relative to control. The settings on record: route intraperitoneal. The class given is functional. The gist of the method:
as §1

Assay [3] has as its system Rattus norvegicus. In words: Antiinflammatory activity in Sprague-Dawley rat assessed as inhibition of carrageenan-induced foot paw oedema at 200 mg/kg, ip after 2 hrs by plethysmometer analysis relative to control. The class given is functional. The settings on record: for inhibition in vivo at 200 mg/kg: route intraperitoneal. An outline of the steps: as §1
In assay [4] the test system is Rattus norvegicus. Briefly: Antiinflammatory activity in Sprague-Dawley rat assessed as inhibition of carrageenan-induced foot paw oedema at 100 mg/kg, ip after 2 hrs by plethysmometer analysis relative to control. The conditions noted are these: route intraperitoneal. The class given is functional. An outline of the steps: as §1
The test system of assay [5] is Rattus norvegicus. Briefly: Antiinflammatory activity in ip dosed Sprague-Dawley rat assessed as inhibition of carrageenan-induced foot paw oedema after 2 hrs by plethysmometer analysis. Format: functional. The gist of the method:
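Rat carrageenan paw oedema: male Sprague–Dawley rats (250 g), fasted ≥16 h, dosed i.p. with a 1 mL suspension in 0.5% methyl cellulose. Paw swelling was measured by plethysmometer water displacement, and percent inhibition was taken against vehicle controls.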

For assay [6], the target named is T1, Prostaglandin G/H synthase 1 (Ovis aries, UniProt P05979).
T1 sequence (P05979 whole entry): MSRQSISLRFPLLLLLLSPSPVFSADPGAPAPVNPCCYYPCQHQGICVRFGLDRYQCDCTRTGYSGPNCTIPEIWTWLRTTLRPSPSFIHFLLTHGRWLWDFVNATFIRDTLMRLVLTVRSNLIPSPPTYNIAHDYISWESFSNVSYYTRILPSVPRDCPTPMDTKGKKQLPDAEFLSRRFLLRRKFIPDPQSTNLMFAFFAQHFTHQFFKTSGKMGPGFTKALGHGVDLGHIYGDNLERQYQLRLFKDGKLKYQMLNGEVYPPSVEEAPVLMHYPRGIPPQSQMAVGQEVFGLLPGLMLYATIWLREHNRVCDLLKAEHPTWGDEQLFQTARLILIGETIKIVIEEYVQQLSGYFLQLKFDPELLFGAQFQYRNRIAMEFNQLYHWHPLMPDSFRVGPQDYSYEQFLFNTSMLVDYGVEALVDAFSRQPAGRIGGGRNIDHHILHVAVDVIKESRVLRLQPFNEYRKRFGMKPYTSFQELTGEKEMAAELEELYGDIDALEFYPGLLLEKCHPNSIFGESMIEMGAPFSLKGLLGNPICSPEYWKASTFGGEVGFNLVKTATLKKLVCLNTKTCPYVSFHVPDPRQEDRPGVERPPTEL
In words: Inhibition of ovine COX1 assessed as PGF2alpha production from PGH2 after 5 mins by enzyme immunoassay. The gist of the method: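 Ovine COX-1 in reaction buffer with 2 mM phenol and heme, preincubated with six test concentrations (1 mL final) for 5 min at 37 °C. Arachidonic acid was then added and the reaction stopped with 1 M HCl after 2 min. Prostanoids were reduced with stannous chloride and quantified by competitive acetylcholinesterase-tracer EIA (Ellman's reagent, 410 nm). IC50 came from concentration–inhibition curves, duplicate determinations.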

In assay [7] the target is T2, Prostaglandin G/H synthase 1 (Ovis aries) (UniProt P05979).
T2 sequence (whole entry): T1 sequence (P05979 whole entry)
In words: Inhibition of ovine COX1 assessed as PGF2alpha production from PGH2 at 0.5 uM after 5 mins by enzyme immunoassay. An outline of the steps: (§2)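 Enzyme (ovine COX-1) with heme in buffer containing 2 mM phenol was preincubated with the test compound for 5 min at 37 °C, then given arachidonic acid for 2 min before quenching with 1 M HCl. Products were reduced with stannous chloride and measured by competitive PG-tracer EIA at 410 nm. Percent inhibition was calculated against control incubations.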

For assay [8], the target named is T2, Prostaglandin G/H synthase 1 (Ovis aries). Briefly: Inhibition of ovine COX1 assessed as PGF2alpha production from PGH2 at 100 uM after 5 mins by enzyme immunoassay. The gist of the method:
as §2

The structures appear in SMILES notation. Calls of active or inactive are those of the source. The calls are words filed in the database; no cut-off is given here. Where only a bound is given, the exact number is not on record here.

As usually defined, the inhibition in vivo is the percentage by which the read-out fell short of the control. In general, ED50 refers to the dose that gives a 50% effect, or the effect in half of the subjects. What is called IC50 is the midpoint of a concentration-inhibition curve. A word on the inhibition: it is how much of the control response was suppressed.

On to `CCN1CCC(=O)/C(=C/c2c(C(F)(F)F)nn(-c3ccccc3)c2-c2ccc(Cl)cc2)C1`, for which the inhibition in vivo at 200 mg/kg turned out to be 80% in the assay with Rattus norvegicus [1] and 89.7% in the assay with Rattus norvegicus [3]. For the same compound, the values for the inhibition in vivo at 100 mg/kg with Rattus norvegicus [2] and in the assay with Rattus norvegicus [4] were 41% and 64%, respectively. In addition, the ED50 in the assay with Rattus norvegicus [5] turned out to be 120 mg/kg. For the same compound, the IC50 in assay [6] is more than 50 µM.
Regarding `O=C(/C=C/c1c(C(F)(F)F)nn(-c2ccccc2)c1-c1ccc(Cl)cc1)c1ccc(Cl)cc1`, the inhibition in vivo at 200 mg/kg with Rattus norvegicus [1] was 1.5%; in the assay on Rattus norvegicus [3] it was 4.4%. Moreover, in assay [6], the IC50 is more than 50 µM.
For `O=[N+]([O-])c1ccc(N/N=C2/C(c3ccc(Cl)cc3)=NN=C2C(F)(F)F)cc1`, in that order: 4%, 7% and more than 50 µM.
With `FC(F)(F)C1=NN=C(c2ccc(Cl)cc2)/C1=N/Nc1ccccc1Cl`, the inhibition in vivo at 200 mg/kg in the assay on Rattus norvegicus [1] was determined as 38.4%; in the assay on Rattus norvegicus [3], 15.1%. The IC50 in assay [6] was more than 50 µM.
On the same counts, the results for `O=C(/C=C/c1c(C(F)(F)F)nn(-c2ccccc2)c1-c1ccc(Cl)cc1)c1ccccc1` are 1.8%, 2.6% and more than 50 µM.
On the same counts, the results for `O=C(/C(=N\Nc1ccc(Cl)cc1)C(=O)C(F)(F)F)c1ccc(Cl)cc1` are 26.7%, 35.2% and more than 50 µM.
For the compound `O=C(/C(=N\Nc1ccc(Br)cc1)C(=O)C(F)(F)F)c1ccc(Cl)cc1`, the inhibition in vivo at 200 mg/kg in the assay with Rattus norvegicus [1] came out at 35%; in the assay with Rattus norvegicus [3], 33.8%. In addition, the inhibition in vivo at 100 mg/kg with Rattus norvegicus [2] was 0%; in the assay on Rattus norvegicus [4], 13.9%. The ED50 in the assay with Rattus norvegicus [5] was determined as 280 mg/kg. Also, in assay [6], the IC50 was more than 50 µM.
Regarding `COc1ccc(N/N=C2/C(c3ccc(Cl)cc3)=NN=C2C(F)(F)F)cc1`, the inhibition result with Rattus norvegicus [1] and with Rattus norvegicus [3] was “inactive” throughout. For the same compound, the IC50 in assay [6] was more than 50 µM.
For `O=C1CCC/C1=C\c1c(C(F)(F)F)nn(-c2ccccc2)c1-c1ccc(Cl)cc1`, the inhibition in vivo at 200 mg/kg in the assay on Rattus norvegicus [1] came to 80.7%; in the assay on Rattus norvegicus [3] it was 82%. The inhibition in vivo at 100 mg/kg in the assay with Rattus norvegicus [2] was 37%; in the assay with Rattus norvegicus [4], 67%. The ED50 in the assay with Rattus norvegicus [5] amounted to 118 mg/kg. In addition, the IC50 in assay [6] is more than 50 µM.
In the case of `O=Cc1c(C(F)(F)F)nn(-c2ccccc2)c1-c1ccc(Cl)cc1`, the inhibition in vivo at 200 mg/kg in the assay on Rattus norvegicus [1] amounted to 75%; in the assay on Rattus norvegicus [3], 59.1%. Further, the inhibition in vivo at 100 mg/kg worked out at 24.1% in the assay on Rattus norvegicus [2] and 40.3% in the assay on Rattus norvegicus [4]. The ED50 in the assay on Rattus norvegicus [5] was 190 mg/kg. In addition, the IC50 in assay [6] is more than 50 µM.
Turning to `FC(F)(F)C1=NN=C(c2ccc(Cl)cc2)/C1=N/Nc1ccc(Br)cc1`, the inhibition in vivo at 200 mg/kg was found to be 26.3% in the assay on Rattus norvegicus [1] and 52.1% in the assay with Rattus norvegicus [3]. For the same compound, the figures for the inhibition in vivo at 100 mg/kg in the assay with Rattus norvegicus [2] and in the assay with Rattus norvegicus [4] were 17.5% and 31.3%, respectively. Besides, the ED50 with Rattus norvegicus [5] came to 180 mg/kg. Also, the IC50 in assay [6] is more than 50 µM.
Take `FC(F)(F)C1=NN=C(c2ccc(Cl)cc2)/C1=N/Nc1ccc(Cl)cc1`: the inhibition in vivo at 200 mg/kg came out at 8.1% in the assay with Rattus norvegicus [1] and 9.1% in the assay with Rattus norvegicus [3]. Moreover, in assay [6], the IC50 was more than 50 µM.
Take `O=C(/C(=N\Nc1ccccc1Cl)C(=O)C(F)(F)F)c1ccc(Cl)cc1`: the inhibition in vivo at 200 mg/kg with Rattus norvegicus [1] was 47.1%; with Rattus norvegicus [3], 41.7%. Also, the inhibition in vivo at 100 mg/kg worked out at 0% in the assay with Rattus norvegicus [2] and 19.3% in the assay on Rattus norvegicus [4]. Also, the ED50 in the assay on Rattus norvegicus [5] was 260 mg/kg. In assay [6], the IC50 was more than 50 µM. In addition, the results for the inhibition in assay [7] and in assay [8] were 31% and 25%, respectively.
Turning to `O=C(/C(=N\Nc1cc(C(F)(F)F)cc(C(F)(F)F)c1)C(=O)C(F)(F)F)c1ccc(Cl)cc1`, the inhibition in vivo at 200 mg/kg was determined as 80% in the assay with Rattus norvegicus [1] and 88.4% in the assay with Rattus norvegicus [3]. The figures for the inhibition in vivo at 100 mg/kg with Rattus norvegicus [2] and in the assay on Rattus norvegicus [4] were 33% and 59%, respectively. In the assay with Rattus norvegicus [5], the ED50 was found to be 112 mg/kg. Also, in assay [6], the IC50 is more than 50 µM.
For `CN1CCC(=O)/C(=C/c2c(C(F)(F)F)nn(-c3ccccc3)c2-c2ccc(Cl)cc2)C1`, the inhibition in vivo at 200 mg/kg in the assay on Rattus norvegicus [1] was 6.7%; in the assay with Rattus norvegicus [3] it was 20.3%. The IC50 in assay [6] is more than 50 µM.
Regarding `O=C(O)Cc1ccccc1Nc1c(Cl)cccc1Cl` [DICLOFENAC SODIUM], the inhibition in vivo at 100 mg/kg was 88.5% in the assay with Rattus norvegicus [2] and 89.5% in the assay on Rattus norvegicus [4].
As to `COc1ccc(N/N=C(\C(=O)c2ccc(Cl)cc2)C(=O)C(F)(F)F)cc1`, the values for the inhibition in vivo at 200 mg/kg with Rattus norvegicus [1] and in the assay on Rattus norvegicus [3] were 27.6% and 42.2%, respectively. Moreover, the inhibition in vivo at 100 mg/kg stood at 0% in the assay on Rattus norvegicus [2] and 3.8% with Rattus norvegicus [4]. Besides, the ED50 in the assay on Rattus norvegicus [5] stood at 240 mg/kg. The IC50 in assay [6] is more than 50 µM. For the same compound, the inhibition in assay [7] is 31%; in assay [8], 25%.
Take `FC(F)(F)C1=NN=C(c2ccc(Cl)cc2)/C1=N/Nc1cc(C(F)(F)F)cc(C(F)(F)F)c1`: the inhibition in vivo at 200 mg/kg in the assay on Rattus norvegicus [1] worked out at 40.8%; with Rattus norvegicus [3], 28.8%. For the same compound, the inhibition in vivo at 100 mg/kg with Rattus norvegicus [2] is 3.4%; with Rattus norvegicus [4] it was 17.3%. For the same compound, the IC50 in assay [6] was more than 50 µM.
For `O=C(/C(=N\Nc1ccc([N+](=O)[O-])cc1)C(=O)C(F)(F)F)c1ccc(Cl)cc1`, the values for the inhibition in vivo at 200 mg/kg in the assay on Rattus norvegicus [1] and in the assay with Rattus norvegicus [3] were 35.8% and 57.3%, respectively. Also, the inhibition in vivo at 100 mg/kg with Rattus norvegicus [2] amounted to 0%; in the assay on Rattus norvegicus [4], 17.9%. Moreover, in the assay on Rattus norvegicus [5], the ED50 came out at 170 mg/kg. Also, the 50% inhibitory concentration (IC50) in assay [6] was more than 50 µM. The inhibition was determined as 31% in assay [7] and 25% in assay [8].
On to `O=C1CCCC/C1=C\c1c(C(F)(F)F)nn(-c2ccccc2)c1-c1ccc(Cl)cc1`, for which the inhibition in vivo at 200 mg/kg with Rattus norvegicus [1] stood at 33.7%; in the assay with Rattus norvegicus [3], 23.9%. Besides, the IC50 in assay [6] is more than 50 µM.

The record behind these values is ChEMBL document CHEMBL1777799, “Design, synthesis, and biological evaluation of substituted hydrazone and pyrazole derivatives as selective COX-2 inhibitors: Molecular docking study” (Bioorg Med Chem, 2011).
